Experimental data as given in ChEMBL document CHEMBL2069182, “Discovery and optimization of a novel series of GPR142 agonists for the treatment of type 2 diabetes mellitus” (Bioorg Med Chem Lett, 2012).

Assays:
[1] = biological target: T1, Probable G-protein coupled receptor 142 (Homo sapiens, UniProt Q7Z601); experiment: Agonist activity at human GPR142 expressed in HEK293 cells assessed as inositol phosphate accumulation using [3H]-inositol after 1 hr by scintillation counting; type: functional, cell-based
T1 sequence (Q7Z601 whole entry): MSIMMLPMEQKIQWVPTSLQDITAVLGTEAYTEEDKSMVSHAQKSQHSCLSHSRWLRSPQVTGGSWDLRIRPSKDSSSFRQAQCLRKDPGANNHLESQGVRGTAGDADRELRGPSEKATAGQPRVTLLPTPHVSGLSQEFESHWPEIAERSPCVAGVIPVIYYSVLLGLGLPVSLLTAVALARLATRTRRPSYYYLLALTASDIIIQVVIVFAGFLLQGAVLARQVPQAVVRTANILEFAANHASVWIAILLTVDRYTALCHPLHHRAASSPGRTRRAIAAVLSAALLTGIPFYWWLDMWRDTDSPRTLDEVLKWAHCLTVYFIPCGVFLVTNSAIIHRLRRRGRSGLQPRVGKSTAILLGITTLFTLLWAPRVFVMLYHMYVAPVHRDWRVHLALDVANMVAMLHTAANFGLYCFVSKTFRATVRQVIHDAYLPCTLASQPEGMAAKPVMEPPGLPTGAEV
How it was run: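 HEK293 cells plated at 25,000/well, next day (80–90% confluent) transfected with 100 ng receptor plasmid per well by Lipofectamine; after 6 h switched to inositol-free DMEM/10% dialyzed FCS with 1 µCi/mL [3H]-inositol overnight. Washed in HBSS, then compound dilutions (DMSO) in HBSS/0.01% BSA plus 10 mM LiCl, 37 °C, 1 h. Lysed in ice-cold 20 mM formic acid, 4 °C 5 h, then yttrium silicate SPA beads, scintillation counting. Emax as % of maximal response to 10 mM tryptophan.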

CYP2D6 = CYP2D6 (Homo sapiens, UniProt P10635); experiment: Inhibition of CYP2D6 at 3 uM; type: ADME
CYP3A4 = CYP3A4 (Homo sapiens, UniProt P08684); experiment: Inhibition of CYP3A4 at 3 uM; type: ADME
[2] = biological target: T1, Probable G-protein coupled receptor 142; experiment: Agonist activity at human GPR142 expressed in HEK293 cells assessed as inositol phosphate accumulation using [3H]-inositol after 1 hr by scintillation counting in presence of human serum; type: functional, cell-based
How it was run: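 Same transfected HEK293 [3H]-inositol IP accumulation protocol as buffer assay, but compound incubation (10 mM LiCl, 37 °C, 1 h) run in 100% human serum instead of HBSS/0.01% BSA. Formic acid lysis, SPA bead scintillation read-out. Emax expressed as % of maximal 10 mM tryptophan response.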

[3] = biological target: T2, Probable G-protein coupled receptor 142 (Homo sapiens) (UniProt Q7Z601); experiment: Agonist activity at human GPR142 expressed in HEK293 cells assessed as inositol phosphate accumulation using [3H]-inositol after 1 hr by scintillation counting relative to tryptophan; type: functional, cell-based
T2 sequence (whole entry): T1 sequence (Q7Z601 whole entry)
How it was run: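 HEK293 cells on poly-D-lysine were transfected next day with 100 ng receptor plasmid/well, then labelled overnight with 1 µCi/mL [3H]-inositol in inositol-free DMEM/10% dialyzed FCS. Cells got graded compound in HBSS/0.01% BSA with 10 mM LiCl for 1 h at 37 °C. They were lysed in ice-cold 20 mM formic acid and counted with yttrium silicate SPA beads. EC50 given; Emax as % of maximal tryptophan response at 10 mM.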

[4] = biological target: T2, Probable G-protein coupled receptor 142 (Homo sapiens); experiment: Agonist activity at human GPR142 expressed in HEK293 cells assessed as inositol phosphate accumulation using [3H]-inositol after 1 hr by scintillation counting in presence of human serum relative to tryptophan; type: functional, cell-based
How it was run: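 Transiently transfected HEK293 cells were labelled overnight with 1 µCi/mL tritiated inositol, then given graded compound in 100% human serum (in place of HBSS/0.01% BSA) with 10 mM LiCl for 1 h at 37 °C. Lysis was in ice-cold 20 mM formic acid, with SPA-bead scintillation read-out. EC50 given; Emax as % of maximal tryptophan response.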

[5] = Induction of insulin secretion in mouse pancreatic islets in presence of 16.7 mM of glucose; type: functional; conditions: Pancreatic islet
How it was run: (§1)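 Isolated mouse islets stimulated in 16.7 mM glucose with 0.625% HSA and 1% DMSO; insulin secretion measured, Emax reported as percentage.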

[6] = Induction of insulin secretion in mouse pancreatic islets in presence of 16.7 mM of glucose relative to control; type: functional; conditions: Pancreatic islet; how it was run: as §1
Rattus norvegicus = experiment: Clearance in rat at 0.5 mg/kg, iv; type: ADME, organism-based; parameters: dose 0.5 mg/kg, route intravenous; conditions: in vivo
How it was run: (§2)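 Rats dosed iv at 0.5 mg/kg; clearance, steady-state volume of distribution and mean residence time derived.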

[7] = Oral bioavailability in rat at 2 mg/kg; type: ADME, organism-based; conditions: in vivo
How it was run: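 Rats given 2.0 mg/kg po; bioavailability (%F) determined against iv dosing at 0.5 mg/kg.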

[8] = Half life in rat hepatocytes; type: ADME, cell-based, Liver, Hepatocyte
Cytochrome P450 2D6 = Cytochrome P450 2D6 (Homo sapiens, UniProt P10635); experiment: Inhibition of CYP2D6; type: ADME
Hepatocyte = experiment: Clearance in rat hepatocytes assessed per 10^-6 cells; type: ADME, cell-based
[9] = Volume of distribution at steady state in rat at 0.5 mg/kg, iv; type: ADME, organism-based; parameters: dose 0.5 mg/kg, route intravenous; conditions: in vivo, read-out: Vdss; how it was run: as §2
Cytochrome P450 2C9 = Cytochrome P450 2C9 (Homo sapiens, UniProt P11712); experiment: Inhibition of CYP2C9; type: ADME
Cytochrome P450 3A4 = Cytochrome P450 3A4 (Homo sapiens, UniProt P08684); experiment: Inhibition of CYP3A4; type: ADME
[10] = Metabolic stability in rat liver microsomes assessed as compound remaining after 30 mins; type: ADME, Microsome; conditions: read-out: Stability
How it was run: (§3)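 Human or rat liver microsomes incubated with compound for 30 min; percent parent remaining quantified by LC/MS in a high-throughput format.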

[11] = Mean residence time in rat at 0.5 mg/kg, iv; type: ADME, organism-based; parameters: dose 0.5 mg/kg, route intravenous; conditions: in vivo; how it was run: as §2
[12] = biological target: T3, Probable G-protein coupled receptor 142 (Mus musculus, UniProt Q7TQN9); experiment: Agonist activity at mouse GPR142 assessed as inositol phosphate accumulation; type: functional
T3 sequence (Q7TQN9 whole entry): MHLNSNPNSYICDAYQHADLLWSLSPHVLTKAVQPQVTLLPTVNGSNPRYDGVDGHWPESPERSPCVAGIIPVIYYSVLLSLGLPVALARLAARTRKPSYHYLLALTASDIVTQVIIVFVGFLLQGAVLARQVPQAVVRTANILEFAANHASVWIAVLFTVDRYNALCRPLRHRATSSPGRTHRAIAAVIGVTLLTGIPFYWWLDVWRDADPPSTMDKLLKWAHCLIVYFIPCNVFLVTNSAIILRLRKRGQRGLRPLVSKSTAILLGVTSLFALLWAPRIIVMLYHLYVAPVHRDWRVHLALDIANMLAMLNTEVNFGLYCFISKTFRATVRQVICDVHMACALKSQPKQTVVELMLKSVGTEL

[13] = Metabolic stability in human liver microsomes assessed as compound remaining after 30 mins; type: ADME, Microsome; conditions: read-out: Stability; how it was run: as §3

Sequence of CYP2D6 (P10635 whole entry): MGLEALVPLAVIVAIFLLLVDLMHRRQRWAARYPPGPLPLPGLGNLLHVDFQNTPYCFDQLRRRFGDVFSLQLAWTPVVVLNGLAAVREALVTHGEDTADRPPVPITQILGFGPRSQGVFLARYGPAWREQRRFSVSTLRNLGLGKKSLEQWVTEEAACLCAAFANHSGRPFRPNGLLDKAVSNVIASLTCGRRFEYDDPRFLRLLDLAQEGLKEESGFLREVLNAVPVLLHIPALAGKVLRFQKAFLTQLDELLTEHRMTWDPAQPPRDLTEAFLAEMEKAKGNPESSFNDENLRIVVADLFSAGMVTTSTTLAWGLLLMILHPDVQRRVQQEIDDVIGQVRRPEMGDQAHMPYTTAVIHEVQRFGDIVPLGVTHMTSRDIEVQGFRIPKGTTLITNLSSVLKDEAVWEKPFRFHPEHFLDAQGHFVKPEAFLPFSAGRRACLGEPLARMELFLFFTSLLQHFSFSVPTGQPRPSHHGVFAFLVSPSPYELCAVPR
Sequence of CYP3A4 (P08684 whole entry): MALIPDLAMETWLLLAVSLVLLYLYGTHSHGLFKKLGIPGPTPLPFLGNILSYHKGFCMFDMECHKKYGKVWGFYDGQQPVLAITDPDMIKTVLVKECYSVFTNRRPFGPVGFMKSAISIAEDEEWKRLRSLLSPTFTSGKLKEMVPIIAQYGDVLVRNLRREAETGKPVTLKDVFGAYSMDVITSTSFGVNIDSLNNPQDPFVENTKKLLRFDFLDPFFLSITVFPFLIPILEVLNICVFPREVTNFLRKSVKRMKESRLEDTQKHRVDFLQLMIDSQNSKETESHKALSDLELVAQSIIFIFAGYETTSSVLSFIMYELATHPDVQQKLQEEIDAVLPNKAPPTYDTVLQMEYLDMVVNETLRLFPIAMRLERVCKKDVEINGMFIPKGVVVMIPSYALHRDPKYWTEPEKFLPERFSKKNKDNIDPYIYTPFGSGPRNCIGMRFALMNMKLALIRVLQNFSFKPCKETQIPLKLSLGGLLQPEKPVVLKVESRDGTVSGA
Sequence of Cytochrome P450 2D6 (P10635 whole entry): as the sequence (P10635 whole entry) above
Sequence of Cytochrome P450 3A4 (P08684 whole entry): as the sequence (P08684 whole entry) above
Sequence of Cytochrome P450 2C9 (P11712 whole entry): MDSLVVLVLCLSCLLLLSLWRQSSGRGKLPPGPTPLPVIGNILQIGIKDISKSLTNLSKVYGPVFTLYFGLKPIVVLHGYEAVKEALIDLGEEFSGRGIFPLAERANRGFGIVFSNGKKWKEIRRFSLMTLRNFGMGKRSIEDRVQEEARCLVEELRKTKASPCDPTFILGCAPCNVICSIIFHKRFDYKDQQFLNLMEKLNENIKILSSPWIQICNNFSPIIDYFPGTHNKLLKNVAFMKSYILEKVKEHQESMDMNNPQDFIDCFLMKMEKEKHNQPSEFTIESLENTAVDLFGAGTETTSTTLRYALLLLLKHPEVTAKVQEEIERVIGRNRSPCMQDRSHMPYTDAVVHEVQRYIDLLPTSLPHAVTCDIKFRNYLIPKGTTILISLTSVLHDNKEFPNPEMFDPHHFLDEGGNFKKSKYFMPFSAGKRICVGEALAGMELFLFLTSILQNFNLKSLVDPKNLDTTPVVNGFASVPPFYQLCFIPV

SMILES | EC50 [1] [nM] | inhibition at 3 µM (CYP2D6) [%] | inhibition at 3 µM (CYP3A4) [%] | Emax [3] [%] | also measured
CC(=O)N[C@@H](Cc1ccccc1)C(=O)Nc1cc(-c2ccncc2)c[nH]c1=O | > 33000 | – | – | – | –
O=C(Nc1cccc(-c2cc[nH]n2)c1)[C@H](Cc1ccccc1)NCc1cscn1 | 67 | 36 | 59 | – | –
Cc1cc(-c2cccc(NC(=O)[C@H](Cc3ccccc3)NCc3cscn3)c2)ccn1 | 52 | 74 | 63 | – | –
NCC(=O)Nc1cc(-c2ccncc2)c[nH]c1=O | > 33000 | – | – | – | –
O=C(Nc1cccc(-c2ccncc2)c1)[C@H](Cc1ccccc1)NCc1cscn1 | 67 | 95 | 97 | – | EC50 [2]: 970 nM
N[C@H](C(=O)Nc1cc(-c2ccncc2)c[nH]c1=O)c1ccccc1 | > 33000 | – | – | – | –
COc1cc(NC(=O)[C@H](Cc2ccccc2)NCc2cscn2)cc(-c2ccncc2)c1 | 53 | – | – | – | EC50 [2]: 810 nM
O=C(Nc1cc(-c2ccncc2)c[nH]c1=O)[C@H](Cc1ccccc1)NCc1cscn1 | 93 | 95 | 97 | 120 | EC50 [2]: 500 nM; Emax [4]: 100%; EC50 [5]: 2700 nM; Emax [6]: 88%
O=C(Nc1cc(-c2ccncc2)c[nH]c1=O)[C@H](Cc1ccccc1)NCc1ccccc1 | 830 | – | – | 97 | –
O=C(Nc1cc(-c2ccn[nH]2)c[nH]c1=O)[C@H](Cc1ccccc1)NCc1cscn1 | 200 | 29 | 18 | – | –
COc1ccc(-c2ccncc2)cc1NC(=O)[C@H](Cc1ccccc1)NCc1cscn1 | 89 | – | – | – | EC50 [2]: 1000 nM
O=C(O)c1cc(NC(=O)[C@H](Cc2ccccc2)NCc2cscn2)cc(-c2ccncc2)c1 | 110 | – | – | – | clearance (Rattus norvegicus): 48.3 mL/min/kg; bioavailability [7]: 0%; half-life [8]: 39 min; IC50 (Cytochrome P450 2D6): > 30000 nM; EC50 [2]: 480 nM; CLH (Hepatocyte): 18 µL/min; Vd [9]: 0.5 L/kg; IC50 (Cytochrome P450 2C9): > 30000 nM; IC50 (Cytochrome P450 3A4): > 30000 nM; remaining at 0.5 h [10]: 74%; MRT [11]: 12 min
N[C@@H](Cc1cccc(Cl)c1)C(=O)Nc1cc(-c2ccncc2)c[nH]c1=O | > 33000 | – | – | 50 | –
N[C@@H](Cc1ccc(F)cc1)C(=O)Nc1cc(-c2ccncc2)c[nH]c1=O | 4200 | – | – | 102 | –
N[C@@H](Cc1ccc(Cl)cc1)C(=O)Nc1cc(-c2ccncc2)c[nH]c1=O | 3800 | – | – | 105 | –
Cn1ccc(-c2cccc(NC(=O)[C@H](Cc3ccccc3)NCc3cscn3)c2)n1 | 1900 | 12 | 30 | – | –
N[C@@H](Cc1ccccc1)C(=O)Nc1cc(-c2ccncc2)c[nH]c1=O | 4800 | – | – | 115 | EC50 [12]: 1400 nM
COc1ccc(NC(=O)[C@H](Cc2ccccc2)NCc2cscn2)cc1-c1ccncc1 | 240 | – | – | – | EC50 [2]: 980 nM

SMILES | EC50 [1] [nM] | inhibition at 3 µM (CYP2D6) [%] | inhibition at 3 µM (CYP3A4) [%] | Emax [3] [%] | also measured
Cn1cc(-c2cccc(NC(=O)[C@H](Cc3ccccc3)NCc3cscn3)c2)cn1 | 180 | 42 | 36 | – | –
COc1ccc(C[C@H](N)C(=O)Nc2cc(-c3ccncc3)c[nH]c2=O)cc1 | 25000 | – | – | 40 | –
Cc1cc(-c2c[nH]c(=O)c(NC(=O)[C@H](Cc3ccccc3)NCc3cscn3)c2)ccn1 | 67 | 20 | 22 | 90 | clearance (Rattus norvegicus): 43.3 mL/min/kg; bioavailability [7]: 19%; IC50 (Cytochrome P450 2D6): > 30000 nM; EC50 [2]: 290 nM; Emax [4]: 97%; Vd [9]: 0.75 L/kg; IC50 (Cytochrome P450 3A4): > 30000 nM; remaining at 0.5 h [10]: 11%; remaining at 0.5 h [13]: 10%; MRT [11]: 18 min
O=C(CCc1ccccc1)Nc1cc(-c2ccncc2)c[nH]c1=O | > 33000 | – | – | – | –
N[C@@H](Cc1ccccc1Cl)C(=O)Nc1cc(-c2ccncc2)c[nH]c1=O | > 33000 | – | – | 42 | –
N#Cc1ccc(C[C@H](N)C(=O)Nc2cc(-c3ccncc3)c[nH]c2=O)cc1 | 4600 | – | – | 79 | –
O=C(Nc1cccc(-c2cn[nH]c2)c1)[C@H](Cc1ccccc1)NCc1cscn1 | 180 | 90 | 82 | – | –
Cn1cc(-c2c[nH]c(=O)c(NC(=O)[C@H](Cc3ccccc3)NCc3cscn3)c2)cn1 | 230 | 21 | 24 | – | –
O=C(Nc1nccc(-c2ccncc2)n1)[C@H](Cc1ccccc1)NCc1cscn1 | 360 | – | – | – | EC50 [2]: 290 nM
Nc1cc(-c2cccc(NC(=O)[C@H](Cc3ccccc3)NCc3cscn3)c2)ccn1 | 210 | 42 | 38 | – | –
O=C(Nc1cccc(-c2ccccc2)c1)[C@H](Cc1ccccc1)NCc1cscn1 | 640 | 46 | 57 | – | –
O=C(Nc1cc(-c2ccncc2)c[nH]c1=O)[C@H](Cc1ccccc1)NCCc1ccccc1 | 780 | – | – | 67 | –
O=C(Nc1ccccc1)[C@H](Cc1ccccc1)NCc1cscn1 | 3300 | 36 | 24 | – | –
N[C@@H](CC1CCCCC1)C(=O)Nc1cc(-c2ccncc2)c[nH]c1=O | > 33000 | – | – | 30 | –
N[C@H](Cc1ccccc1)C(=O)Nc1cc(-c2ccncc2)c[nH]c1=O | 13000 | – | – | 93 | –
Cc1ccc(C[C@H](N)C(=O)Nc2cc(-c3ccncc3)c[nH]c2=O)cc1 | 6600 | – | – | 73 | –
O=C(Nc1cc(-c2ccncc2)c[nH]c1=O)[C@H](Cc1ccccc1)NCC1CC1 | 760 | – | – | 106 | –
